Data taken from ChEMBL document CHEMBL1914305, “Synthesis and structure-activity evaluation of isatin-β-thiosemicarbazones with improved selective activity toward multidrug-resistant cells expressing P-glycoprotein” (J Med Chem, 2011).
Converted amounts (≈) assume the structure as drawn. The source made the active and inactive calls. The rule behind the calls is not given here.

Legend:
NCI-H460 [1] = test: Cytotoxicity against ABCG2-expressing human H460 cells at 10 to 20 uM after 72 hrs by MTT assay in presence of ABCG2 substrate 5 uM mitoxantrone; type: functional, cell-based
[2] = Cytotoxicity against P-gp expressing human KBV1 cells after 72 hrs by MTT assay in presence of 100 nM TQR; conditions: KB-V1, 72 h
[3] = Selectivity ratio of IC50 for pig LLC-PK1 cells transfected with empty vector to IC50 for pig LLC-PK1 cells; type: ADME, cell-based, Sus scrofa; conditions: read-out: Ratio IC50
Outline: (§1)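 Selectivity ratio: IC50 in the parental or empty-vector cells divided by IC50 in the P-gp-expressing cells (KB-V1, or ABCB1-transfected LLC-PK1). MTT assay: 4000 cells/well established for 24 h, then 72 h exposure to serially diluted drug at 37 °C, 5% CO2. MTT for 4 h, acidified ethanol lysis, A570 corrected at A690. IC50 is the concentration giving 50% of untreated absorbance, from at least three experiments.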

[4] = Aqueous solubility of the compound; type: physicochemical; conditions: buffer
KB-V1 = test: Cytotoxicity against P-gp expressing human KBV1 cells after 72 hrs by MTT assay in presence of 4 uM P-gp substrate Rh123; type: functional, cell-based
[5] = Selectivity ratio of IC50 for human KB-3-1 cells to IC50 for human KBV1 cells selected at 1 ug/mL vinblastine; type: functional; outline: as §1
[6] = Cytotoxicity against P-gp expressing human KBV1 revertant cells after 72 hrs by MTT assay; type: functional, cell-based; conditions: KB-V1, 72 h, in the assay text read “P-gp-negative” for “P-gp expressing”
Outline: (§2)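 Grown in DMEM with 10% FBS. MTT assay: 4000 cells/well, 24 h settling, serial dilutions of drug, 72 h at 37 °C in 5% CO2. MTT in IMDM 4 h, then acidified ethanol 15 min, A570 with 690 nm background. IC50 is the concentration reducing absorbance to 50% of untreated control. Three experiments in triplicate. KB-V1-R comes from KB-V1 grown long-term drug-free.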

NCI-H460 [7] = test: Cytotoxicity against ABCG2-expressing human H460 cells at 10 uM after 72 hrs by MTT assay; type: functional, cell-based
[8] = Cytotoxicity against vinblastine-selected human KBV1 cells after 72 hrs by MTT assay; type: functional, cell-based; conditions: KB-V1, 72 h; outline: as §2
[9] = Cytotoxicity against human KB-3-1 cells after 72 hrs by MTT assay; type: functional, cell-based; conditions: KB 3-1, 72 h
Outline: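 Grown in DMEM with 10% FBS. MTT assay: 4000 cells/well, 24 h settling, serial dilutions of drug, 72 h at 37 °C in 5% CO2. MTT in IMDM 4 h, then acidified ethanol 15 min, A570 with 690 nm background. Three experiments in triplicate. KB-V1-R comes from KB-V1 grown long-term drug-free.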

LLC-PK1 [10] = test: Cytotoxicity against pig LLC-PK1 cells after 72 hrs by MTT assay; type: cell-based; conditions: Sus scrofa, LLC-PK1, 72 h
Outline: (§3)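 LLC-PK1 empty-vector lines grown in M199 with 10% FBS; transfected lines also in 0.5 mg/mL G418. MTT assay: 4000 cells/well for 24 h, then serially diluted drug for 72 h at 37 °C, 5% CO2. MTT 4 h, acidified ethanol, A570 minus 690 nm. IC50 is 50% of untreated absorbance. Triplicate wells, three experiments.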

LLC-PK1 [11] = test: Cytotoxicity against pig LLC-PK1 cells transfected with empty vector after 72 hrs by MTT assay; type: cell-based; conditions: Sus scrofa, LLC-PK1, 72 h; outline: as §3
[12] = Cytotoxicity against P-gp-negative human KB-3-1 cells after 72 hrs by MTT assay in presence of 100 nM TQR; conditions: KB 3-1, 72 h
NIH3T3 [13] = test: Cytotoxicity against mouse NIH/3T3 cells after 72 hrs by MTT assay; type: cell-based; conditions: NIH3T3, 72 h; outline: as §2
NIH3T3 [14] = test: Cytotoxicity against mouse NIH/3T3 cells selected at 30 ug/ml vincristine after 72 hrs by MTT assay; type: functional, cell-based; conditions: NIH3T3, 72 h, in the assay text read “30 ng/ml” for “30 ug/ml”; outline: as §2
HEK293 [15] = test: Cytotoxicity against human HEK293 cells transfected with plasmid expressing MDR1 after 72 hrs by MTT assay; type: functional, cell-based; conditions: HEK293, 72 h
Outline: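 ABCB1-transfected HEK293 grown in DMEM with 10% FBS and 1 mg/mL G418. MTT assay: 4000 cells/well for 24 h, serial drug dilutions, 72 h at 37 °C, 5% CO2. MTT 4 h, acidified ethanol lysis, A570 corrected at 690 nm. IC50 at 50% of untreated absorbance. Three experiments in triplicate.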

[16] = Cytotoxicity against human Ew36 cells after 72 hrs by MTT assay; type: functional, cell-based; conditions: Ew36, 72 h
Outline: (§4)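 Lines grown in RPMI with 10% FBS and 2 mM L-glutamine. MTT assay: 4000 cells/well attached 24 h before serially diluted drug, then 72 h exposure at 37 °C, 5% CO2. MTT in IMDM 4 h, lysis in acidified ethanol 15 min, absorbance 570 nm minus 690 nm. IC50 is the concentration halving untreated absorbance. Three independent experiments, each in triplicate.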

NCI/ADR-RES = test: Cytotoxicity against adriamycin-selected human NCI/ADR-RES cells after 72 hrs by MTT assay; type: functional, cell-based; outline: as §4
NIH3T3 [17] = test: Cytotoxicity against mouse NIH/3T3 cells selected at 1 ug/mL colchicine after 72 hrs by MTT assay; type: functional, cell-based; conditions: NIH3T3, 72 h; outline: as §2
[18] = Cytotoxicity against doxorubicin-selected human ZR-75B cells after 72 hrs by MTT assay; type: functional, cell-based; outline: as §4
NIH3T3 [19] = test: Cytotoxicity against mouse NIH/3T3 cells transfected with wild-type P-gp G185 after 72 hrs by MTT assay; type: functional, cell-based; conditions: NIH3T3, 72 h; outline: as §2
[20] = Cytotoxicity against human Ew36 cells selected at 120 ng/mL vincristine after 72 hrs by MTT assay; type: functional, cell-based; conditions: Ew36, 72 h; outline: as §4
NIH3T3 [21] = test: Cytotoxicity against 2.4 ug/mL vincristine selected mouse NIH/3T3 cells transfected with P-gp Ser to Asp phosphorylation mutant after 72 hrs by MTT assay; type: functional, cell-based; conditions: NIH3T3, 72 h; outline: as §2
HEK293 [22] = test: Cytotoxicity against human HEK293 cells after 72 hrs by MTT assay; type: functional, cell-based; conditions: HEK293, 72 h; outline: as §2
[23] = Cytotoxicity against human MES-SA cells after 72 hrs by MTT assay; type: functional, cell-based
Outline: (§5)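 MES-SA and MES-SA/Dx5 lines kept in McCoy's 5A with 10% FBS. MTT assay: seeded at 4000 cells/well for 24 h, serial drug dilutions, 72 h at 37 °C and 5% CO2. MTT 4 h, acidified ethanol lysis, A570 corrected at 690 nm. IC50 is 50% absorbance versus untreated wells. Three separate experiments in triplicate.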

OVCAR-8 = test: Cytotoxicity against human OVCAR8 cells after 72 hrs by MTT assay; type: functional, cell-based; conditions: OVCAR-8, 72 h; outline: as §4
NIH3T3 [24] = test: Cytotoxicity against mouse NIH/3T3 cells transfected with wild type p-glycoprotein ABCB1 selected at 600 ug/ml vincristine after 72 hrs by MTT assay; type: functional, cell-based; conditions: NIH3T3, 72 h, in the assay text read “600 ng/ml” for “600 ug/ml”; outline: as §2
SW-620 [25] = test: Cytotoxicity against human SW620 cells selected at 20 ng/mL adriamycin after 72 hrs by MTT assay; type: functional, cell-based; conditions: SW-620, 72 h; outline: as §4
[26] = Cytotoxicity against adriamycin-selected human MES-SA cells after 72 hrs by MTT assay; type: functional, cell-based; outline: as §5
SW-620 [27] = test: Cytotoxicity against human SW620 cells after 72 hrs by MTT assay; type: functional, cell-based; conditions: SW-620, 72 h; outline: as §4
CHO [28] = test: Cytotoxicity against CHO cells after 72 hrs by MTT assay; type: cell-based; conditions: Cricetulus griseus
Outline: (§6)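 CHO and colchicine-selected C5 cells kept in AlphaMEM with 10% FBS. MTT assay: 4000 cells/well settled 24 h, then serially diluted drug added. Incubated 72 h at 37 °C, 5% CO2. MTT in IMDM for 4 h, then acidified ethanol lysis for 15 min. Read A570, background-corrected at 690 nm. IC50 is the concentration giving 50% of untreated absorbance. Three experiments, each in triplicate.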

CHO [29] = test: Cytotoxicity against CHO cells selected at 1 ug/mL colchicine after 72 hrs by MTT assay; type: functional, cell-based; conditions: Cricetulus griseus; outline: as §6

CC(C)(C)c1ccc(NC(=S)N/N=C2\C(=O)Nc3ccccc32)cc1
Activity (NCI-H460 [1]): Active | IC50 [2]: 8410 nM | selectivity ratio [3]: 10.1 | solubility [4]: 0.8 µg/mL (≈ 2.27 µM) | Activity (KB-V1): Active | Ratio IC50 [5]: 14.8 | IC50 [6]: 6500 nM | Activity (NCI-H460 [7]): Active | IC50 [8]: 710 nM | IC50 [9]: 8130 nM | IC50 (LLC-PK1 [10]): 2890 nM | IC50 (LLC-PK1 [11]): 29300 nM | IC50 [12]: 14300 nM

COc1cccc2c1C(=O)c1c(O)c3c(c(O)c1C2=O)C[C@@](O)(C(=O)CO)C[C@@H]3O[C@H]1C[C@H](N)[C@H](O)[C@H](C)O1 [DOXORUBICIN]
IC50 (NIH3T3 [13]): 50 nM | IC50 (NIH3T3 [14]): 80 nM | IC50 (HEK293 [15]): 420 nM | IC50 [16]: 10 nM | IC50 (NCI/ADR-RES): 9300 nM | IC50 (NIH3T3 [17]): 1580 nM | IC50 [18]: 2020 nM | IC50 (NIH3T3 [19]): 380 nM | IC50 [20]: 240 nM | IC50 (NIH3T3 [21]): 17500 nM | IC50 (HEK293 [22]): 10 nM | IC50 [23]: 30 nM | IC50 (OVCAR-8): 140 nM | IC50 (NIH3T3 [24]): 690 nM | IC50 (SW-620 [25]): 240 nM | IC50 [26]: 870 nM | IC50 (SW-620 [27]): 10 nM | IC50 (CHO [28]): 80 nM | IC50 [8]: 4700 nM | IC50 (CHO [29]): 9700 nM | IC50 (LLC-PK1 [10]): 19700 nM | IC50 (LLC-PK1 [11]): 200 nM
